This series is described as follows: Toxicity liver stage against HepG2, at 10uM. Format: cell-based. The arrangement: test concentration 10 uM, cell line HepG2-A16-CD81EGFP. The note with it: human, HepG2-A16-CD81EGFP cells; read-out: INHIBITION
The essentials: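 Uninfected HepG2-A16-CD81EGFP cells, 3 × 10^3 per well, 1536-well, plated on prespotted compound at 10 μM final, parasite-free screening media added to match infected plates; puromycin 10 μM positive, DMSO 0.5% negative; run in parallel with 48 h PbLuc assay at 37 °C, 5% CO2; viability by CellTiter-Glo luminescence, normalized to controls.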
Regarding `O=C(N1CCCC1)N1CC[C@H]2[C@H]1CCN2c1ncccn1`, the cytotoxicity at 10 µM was -1.19%.
To `CSCC(=O)N1CCCC(CCC(=O)N(C)CCc2ccccn2)C1` (stereo unspecified) belongs -3.09%; to `Cc1ccc(S(=O)(=O)N2CCc3nc(C4CCNCC4)ncc3C2)cc1`, -3.24%; to `CCc1cnc(NCC(c2ccncc2)N2CCOCC2)nc1` (stereo unspecified), 8.71%.
Consider `COc1ccc(Oc2cccnc2)cc1CN1CCCC1`, for which the cytotoxicity at 10 µM is 2.67%.
The same measure for `Cc1nc(C(NS(=O)(=O)N(C)C)c2ccccc2F)no1` (stereo unspecified): -2.09%; for `CN1CC(C(=O)NCCc2ccc3c(c2)OCCO3)CC1=O` (stereo unspecified): 5.51%; for `Cc1cccc(CN2C(=O)CCC23CCN(C(=O)N2CCCC2)CC3)n1`: 4.56%.
The same measure for `CNC(=O)CS(=O)(=O)Cc1coc(-c2ccc(OC)cc2)n1`: -2.95%; for `CN1CCO[C@@H]2CN(C(=O)Cc3cccs3)CC[C@@H]2C1`: -103%; for `Cc1cccc(C(C)(C)CNC(=O)CN(C)S(=O)(=O)c2cccnc2)c1`: 7.41%.
The same measure for `O=C(NCC1(c2cccc(F)c2)CC1)N1CCC2(CCOC2)C1` (stereo unspecified): 2.82%; for `CCN1CCC(Cn2ccc3ccc(C(=O)OC)cc3c2=O)C1` (stereo unspecified): -9.09%; for `Cc1cc(NS(=O)(=O)c2cnc3onc(C)c3c2)no1`: 4.43%.
Consider `CSc1nccc(NCC2CNCCOC2)n1` (stereo unspecified), for which the cytotoxicity at 10 µM is -5.13%.
With `CCC(CNS(=O)(=O)c1cccc(C(=O)OC)c1)N1CCCC1` (stereo unspecified), the cytotoxicity at 10 µM was -8.93%.
With `O=C(NCC1(Sc2ccccc2)CC1)c1ccc(=O)[nH]n1`, the cytotoxicity at 10 µM stood at 1.52%.
In the case of `Cn1cc(N2CC3(CCN(Cc4ccccc4)CC3)OCC2=O)cn1`, the cytotoxicity at 10 µM was determined as 5.25%.
The same measure for `CCCc1nc(C(=O)N(C)Cc2cnn(-c3cccc(OC)c3)c2)cs1`: 6.39%; for `CCCNC(=O)CCC(=O)N1CCC(c2n[nH]c(C3CC3)n2)CC1`: -3.82%.
To `O=C(CN1C(=O)CCNC1=O)N1CCC(c2ccc(F)cc2)C1` (stereo unspecified) belongs 4.3%; to `Cc1cnn(CC2CN(CC(=O)N(C)Cc3cccs3)CCO2)c1` (stereo unspecified), 6.28%.
As to `Cc1ccoc1C(=O)N1CCc2ncnc(-c3cnn(C)c3)c2CC1`, the cytotoxicity at 10 µM stood at 16.9%.
As to `CCn1ncnc1C1CC(=O)NCc2nc(N)sc21` (stereo unspecified), the cytotoxicity at 10 µM is -4.78%.
To `CCCn1nc2c(cc1=O)CN(Cc1c(C)noc1C)CC2` belongs -5.03%; to `Cc1csc(N2CCCN(C(=O)c3cnns3)CC2)n1`, 5.92%.
For `CCOCc1nc2c(c(N3CC=CC3)n1)CCN(Cc1ccco1)CC2`, the cytotoxicity at 10 µM was -3.81%.
`O=C(NCCc1cccc(F)c1)c1nc2c(s1)CCCN2C(=O)C1CC1`: the cytotoxicity at 10 µM was -91.4%.
`CSCC[C@H](NC(C)=O)c1nc(Cc2ccccc2)n[nH]1`: the cytotoxicity at 10 µM amounted to 5.06%.
In the case of `CC(=O)c1cccc(OCCCC(=O)N(C)Cc2cscn2)c1`, the cytotoxicity at 10 µM amounted to 0.175%.
As for `CC(C)(C)CC(=O)Nc1cnn(-c2ccccc2S(C)(=O)=O)c1`, the cytotoxicity at 10 µM is 3.69%.
To `COc1c(C(=O)NCC(C)Sc2ccccc2)c(C)nn1C` (stereo unspecified) belongs 12.1%; to `O=C1N(CCc2ccccc2)CCCC1(O)CNCc1ccc(F)cc1` (stereo unspecified), -1.24%; to `CCS(=O)(=O)Cc1nc(-c2cnn3c(C)cc(C)nc23)no1`, -4.79%.
The same measure for `CNC(=O)c1cccc(CN2CCN(C3=NCC(C)(C)S3)CC2)c1`: -2.37%.
As for `CCc1cc(CNCc2ccccc2N(C)C2CCN(C)CC2)on1`, the cytotoxicity at 10 µM was -11.7%.
The same measure for `c1ccc(-n2ccc(CN3CCOC(Cn4cncn4)C3)n2)cc1` (stereo unspecified): 0.561%; for `O=C(Cc1ccc2c(c1)CCC2)NCCNc1ncccn1`: -3.93%.
The same measure for `c1ccc(CCCN2CCN(CCn3cncn3)CC2)cc1`: -11.3%.
The same measure for `O=C(CCc1cc2n(n1)CCCN(C(=O)[C@H]1CCCO1)C2)NC1CC1`: 4.78%; for `CN1CCCN(C(=O)c2cnc(C(C)(C)C)nc2O)CC1`: -0.0816%; for `O=C(Nc1cc(Cl)ccc1N1CCCCC1)c1ccccn1`: -55%.
With `CO[C@@H]1CCN(S(=O)(=O)N(C)C)[C@@H]2CN(Cc3cccnc3)C[C@@H]21`, the cytotoxicity at 10 µM was -1.91%.
For the molecule `CCc1nc(C)c([C@H]2CN(C)C[C@@H]2C(=O)NCc2ccccn2)[nH]1`, the cytotoxicity at 10 µM was determined as 2.77%.
Take `CC(C)c1cc(NC(=O)c2ccc(NC3CC3)nc2)[nH]n1`: the cytotoxicity at 10 µM was -8.9%.
To `O=S(=O)(c1ccc(F)c(F)c1)N1CCCC(c2nccs2)C1` (stereo unspecified) belongs -0.523%.
The same measure for `CC(C)(CNc1ccc(C#N)c(C(F)(F)F)c1)C(N)=O`: 20.2%; for `CC(NCc1cccs1)c1ccc(OCc2nccn2C)cc1` (stereo unspecified): -7.88%; for `Cc1cc2n(n1)CC(CNCc1ccc(OCC3CC3)nc1)CN2` (stereo unspecified): -8.42%.
The same measure for `CCn1nc(C)c2c1cnn2CCNS(=O)(=O)Cc1ccccc1`: 9.6%.
For the molecule `Cc1cc(C)n(-c2nc(C(=O)NCCS(=O)(=O)N3CCCCC3)cs2)n1`, the cytotoxicity at 10 µM is -10.3%.
To `Cc1cc(=O)n(CC(=O)Nc2ccc(C(N)=O)cc2)nc1C` belongs -10.9%; to `COc1ccc(CCNC(=O)CN2CCCC2c2noc(C)n2)cc1` (stereo unspecified), 0.772%; to `O=C(NCc1nc[nH]n1)c1cc(COc2cccc(F)c2)[nH]n1`, -4.99%.
For the molecule `COCc1noc(Cn2ccc3ncccc3c2=O)n1`, the cytotoxicity at 10 µM was 1.56%.
With `Cn1cc(NC(=O)c2ccccn2)cc(Cl)c1=O`, the cytotoxicity at 10 µM came to 7.7%.
Regarding `CCN(CC)Cc1nnc2sc(-c3cc(C(C)C)[nH]n3)nn12`, the cytotoxicity at 10 µM is -7.02%.
To `CC1CCN(CC(=O)N(Cc2ccccc2)Cc2nccs2)C1=O` (stereo unspecified) belongs -0.0342%; to `Cc1nc(CN2CCC(Oc3ccc(F)cc3C)(C(=O)O)CC2)co1`, 2.28%.
To `CC(C)(C)c1ncc(C(=O)NCCNS(C)(=O)=O)s1` belongs -6.14%; to `CC(=O)c1ccc(Nc2nc(N)nc3c2nc(C)n3C)cc1`, -8.23%.
To `Cc1nccc(C2CN(Cc3ccc(-c4ccccc4C(=O)O)o3)C2)n1` belongs 4.28%; to `CCC(=O)NCC(=O)NC(Cc1ccccc1)c1sccc1C` (stereo unspecified), 9.25%; to `OCC1CCCN(c2ncnc3c2Cc2ccccc2OC3)C1` (stereo unspecified), 1.44%.
Take `Cc1ccc2cccc(S(=O)(=O)N(C)CC3CCN(C)C3)c2n1` (stereo unspecified): the cytotoxicity at 10 µM worked out at 1.5%.
As for `Cc1cnn(CC2CCCN2Cc2noc(C(C)(C)C)n2)c1` (stereo unspecified), the cytotoxicity at 10 µM was -10.7%.
Regarding `Fc1ccc(-c2nnc(CN3CCOC(Cn4cncn4)C3)o2)cc1` (stereo unspecified), the cytotoxicity at 10 µM is -5.97%.
To `CCOc1ccc(-c2ccnc(C3CC3)n2)cc1C(=O)O` belongs -0.173%; to `CC(O)CN1CCC(=O)N(Cc2ccccc2)Cc2ccccc21` (stereo unspecified), -3.37%; to `CCN1CCC(CC(=O)NCCc2nc(N)cc(O)n2)CC1`, 0.821%.
To `CCc1nc2n(n1)CC(NCc1ccccc1OCC(=O)NC)CC2` (stereo unspecified) belongs 4.57%.

For the origin of these results see ChEMBL document CHEMBL4513216, “Probing the Open Global Health Chemical Diversity Library for Multistage-Active Starting Points for Next-Generation Antimalarials” (ACS Infect Dis, 2020).
